In publication PMC7606181 (Acta Pharmaceutica Sinica. B, 2019):
Blank lines part the entries; values can stand above or below the compound they belong to.

Assays:
[1] = test system: red blood cell (RBC) suspension from mouse; experiment: Hemolysis assay; assay type: cell-based; conditions: 0.3% Triton
[2] = test system: 4T1 tumor-bearing mice; experiment: In vivo tumor-targeting assay and biodistribution; set-up: species or system BALB/c mice; conditions: i.v.
How it was run: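 Female BALB/c mice (about 5 weeks) carried mammary-pad 4T1 tumours (1 × 10^6 cells) and were used on day 10. Groups (n = 9) got PBS, DiD-loaded micelles or free DiD in propylene glycol/PBS 1:1, at 20 μg DiD per mouse via tail vein. Whole-body imaging at 1–24 h; ex vivo organ imaging at 4, 8 and 24 h (3 per point); confocal of 24 h tumour sections.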

[3] = test system: MMP-9; conditions: cited from earlier work
[4] = test system: 4T1 cells; experiment: Cytotoxicity MTT assay; assay type: cell-based, mouse
[5] = test system: 4T1 cells; experiment: Scratch healing assay; assay type: cell-based, mouse; conditions: 12 h
How it was run: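 4T1 monolayers at about 90% confluence were scratched in a straight line and rinsed with PBS. They were then incubated 12 h in medium with PBS or test agents (GEM-equivalent 0.1 μg/mL). Images were taken at 0 and 12 h, and healing rate was calculated by image analysis.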

[6] = Pharmacokinetic assay; assay type: in vivo, BALB/c mice
[7] = Hematological analysis and serum biochemical analysis; assay type: in vivo, BALB/c mice; conditions: mice, i.v., GEM-equivalent 4 mg/kg, 5 times
How it was run: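 Mice were split into 4 groups (n = 3): PBS or test preparations i.v. at GEM-equivalent 4 mg/kg, every 2 days for 5 doses. After treatment, blood was taken for haematology and serum for biochemistry.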

[8] = HE staining of major organs; assay type: in vivo, BALB/c mice; conditions: after treatment, compared with PBS group
[9] = Long-term stability in water at 4 °C; assay type: physicochemical
How it was run: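 Micelle solutions at 0.5 mg/mL in water were stored at 4 °C, alongside a TPGS-stabilised prodrug formulation as control. Appearance and particle size were recorded until precipitation appeared.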

[10] = test system: MMP-9; experiment: Detection of MMP-9 by Western blot in 4T1 cells; assay type: cell-based, mouse; conditions: 24 h, LT 100 μg/mL, LMWH 60 μg/mL
How it was run: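 4T1 cells at about 60% confluency were exposed for 24 h to fresh medium containing test agents or PBS. Lysates were centrifuged at 15,700×g, 4 °C, 15 min. Supernatant proteins were run on 6% SDS-PAGE and blotted to PVDF. Blots were probed with MMP-9 antibody and HRP-labelled anti-goat secondary, then imaged.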

[11] = test system: platelets adhering to 4T1 cells; experiment: Interaction of tumor cells with platelets; assay type: cell-based, mouse; conditions: LMWH-equivalent 80 μg/mL, compared with PBS group
How it was run: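 4T1 cells at about 80% confluency were pre-incubated 20 min with test agents or PBS (LMWH-equivalent 80 μg/mL). Washed platelets from fresh blood were labelled with 5 μmol/L calcein AM, added, and co-cultured 2 h. After washing, cells were lysed in DMSO and fluorescence read at Ex 490 / Em 515 nm.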

[12] = test system: 4T1 solid tumor; experiment: In vivo anti-tumor assay, 4T1 solid tumor model; set-up: species or system BALB/c mice; conditions: day 18
How it was run: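 Female BALB/c mice received 1 × 10^6 4T1 cells in the mammary pad. From day 5 they were grouped (n = 6) and dosed via tail vein with PBS or test preparations. Doses were GEM-equivalent 4 mg/kg and LMWH-equivalent 18.4 mg/kg, every 2 days for 5 doses. On day 18, tumours and major organs were taken for H&E staining.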

[13] = Tail bleeding assay; assay type: in vivo, BALB/c mice; conditions: mice, i.v., LMWH-equivalent 20 mg/kg, 30 min after injection, versus PBS
How it was run: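 Mice were split into 3 groups (n = 3): PBS or test agents i.v. at LMWH-equivalent 20 mg/kg. At 30 min, 3 mm of tail tip was cut and the tail immersed in PBS at 37 °C. The endpoint was time to complete cessation of bleeding.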

[14] = Content of GEM; assay type: physicochemical; conditions: toluidine blue spectrophotometry
How it was run: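 LMWH content: samples at 40 μg/mL were mixed with 0.005% toluidine blue in PBS (pH 7.4) and shaken 30 s. Hexane was added and shaken 1 min, and the aqueous layer was read at 630 nm. GEM content: acid/CuCl2 hydrolysis at 70 °C for 12 h, then filtration and C18 HPLC. Mobile phase was ammonium acetate pH 5.7/methanol 90:10 at 1 mL/min, UV 268 nm.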

[15] = female, BALB/c, mouse, plasma, iv, 4 mg/kg

Compound: Triton
erythrocyte lysis (positive control) [1]: complete cell lysis

main site of signal [2]: mainly showed in liver
Compound: CCCCCCCCCCCCCCCCCCN1C(=CC=CC=CC2=[N+](CCCCCCCCCCCCCCCCCC)c3ccccc3C2(C)C)C(C)(C)c2ccccc21 [free DiD, 1,1′-dioctadecyl-3,3,3′,3′-tetramethylindodicarbocyanine]

Compound: Cc1c(C)c2c(c(C)c1OC(=O)CCC(=O)O)CC[C@@](C)(CCC[C@H](C)CCC[C@H](C)CCCC(C)C)O2 [TOS, D-α-tocopherol succinate]
secretion of MMP-9 in B16F10 cells [3]: inhibited

clearance [6, 15]: 5.67 mL/min/kg | half-life [6, 15]: 36.9 ± 2.22 min | V1 ([6]; mice, i.v., GEM-equivalent 4 mg/kg, plasma GEM): 0.027 ± 0.015 L/kg | levels of CK (creatine kinase) in serum [7]: increased | number of white blood cells (WBC) and neutrophilic granulocyte (Gran) ([7]; compared with PBS group): decrease
Compound: Nc1ccn([C@@H]2O[C@H](CO)[C@@H](O)C2(F)F)c(=O)n1 [GEM, Gemcitabine]
cytotoxicity ([4]; MTT, 48 h): concentration-dependent cytotoxicity | relative cytotoxicity ([4]; concentration of GEM more than 0.037 μg/mL): more cytotoxic than GLT | scratch healing rate (in words, versus PBS) [5]: healing rates decreased | HE staining of other organs [8]: myocardial rupture and glomerular effusion

long-term stability (appearance, particle size) [9]: aggregated to form precipitates in 6 h
Compound: Cc1c(C)c2c(c(C)c1OC(=O)CCC(=O)Nc1ccn(C3OC(CO)C(O)C3(F)F)c(=O)n1)CCC(C)(CCCC(C)CCCC(C)CCCC(C)C)O2 (stereo not shown) [GT, GEM-TOS]

Compound: low-molecular-weight heparin [LMWH]
scratch healing rate (in words, versus PBS) [5]: healing rates decreased | MMP-9 secreted by 4T1 cells [10]: did not have obvious effect | number of adhesive platelets on tumor cells [11]: significantly decreased | HE staining of tumor [12]: retained their complete microstructures | bleeding time [13]: no significant difference

Compound: LMWH-TOS [LT]
content of LMWH [14]: 47% | cell viability ([4]; up to 250 μg/mL): almost did not affect cell viability | MMP-9 secreted by 4T1 cells [10]: significantly inhibited | number of adhesive platelets on tumor cells [11]: significantly decreased
